Measurements published in publication PMC11605122 (Nature Communications, 2024).
Entries after “also recorded” stand apart in the source; their conditions may differ.

Key:
plasma FFAs = format: in vivo, mouse
eWAT explants = assay: lipolysis; format: cell-based, mouse; conditions: 10 nM glucagon, 4 h
[1] = cited from earlier work
[2] = peptide concentration in plasma; format: in vivo, mouse; conditions: DIO mice, 24 h post-injection, 50 nmol/kg s.c., n = 6; cAMP bioassay
Outline: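 Plasma activity was read in a cAMP assay on CHO cells expressing human GLP-1R, in HBSS pH 7.4 with 25 mM HEPES, 0.1% BSA and 0.5 mM IBMX. Serial dilutions were run in duplicate for 30 min at RT with HTRF detection. Standards were reference peptide spiked into 0.2% (final) naïve plasma. Sample ratio = sample EC50/reference EC50; concentration = known top concentration/ratio.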

body weight, HFD-fed = format: in vivo, mouse; conditions: DIO mice, 1 week
plasma insulin = format: in vivo, mouse; conditions: DIO mice, Fc-GLP1
Outline: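 Plasma ALT was read with Reflotron strips and plasma TGs by colorimetric assay. Serum FGF21 and plasma adiponectin and insulin were measured by ELISA.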

blood ketone bodies = format: in vivo, mouse; conditions: DIO mice, Fc-GLP1
Outline: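 DIO mice were fed 60%-fat HFD from 8 weeks of age, for 12 weeks (males) or 24 weeks (females); one male cohort was housed at 30 °C. The test compound was given s.c. every 2 days in 50 mM sodium phosphate/300 mM mannitol pH 6.9. Glucose and ketone bodies were read in tail-vein blood.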

BAT skin temperature = format: in vivo, mouse; conditions: DIO mice, Fc-GLP1
BAT, eWAT, iWAT = assay: UCP1 and TH protein; format: in vivo, mouse; conditions: DIO mice, Fc-GLP1
[3] = test system: POMC neurons, arcuate nucleus; assay: cFos-positive POMC neurons in ARC; format: in vivo, mouse; conditions: DIO mice, Fc-GLP1, 1 week
Outline: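 Brain slices were blocked 2 h at RT in PBS with 1% BSA and 0.1% Triton X-100. They were incubated overnight at 4 °C with anti-POMC and anti-c-Fos, then with secondary antibodies in 1% BSA/PBS for 2 h at RT, protected from light.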

[4] = cited from earlier work; remark: listed apart in the source
[5] = cited from earlier work; remark: listed apart in the source
GCGR = assay: block of glucagon-induced glucose elevation in lean mice; format: in vivo, mouse
GCGR and GLP-1R = conditions: vs cognate ligands; cited from earlier work

glucagon: native GCGR ligand
circulating FFAs / lipolysis (plasma FFAs; lean mice, glucagon (100 nmol/kg), 1 h): this effect was not detected at 1 h; also recorded: did not increase lipolysis at 1 h | circulating FFAs (plasma FFAs; lean mice, glucagon, 6 h post-injection): an increase of circulating FFAs at 6 h post-injection | lipolysis (eWAT explants): increased lipolysis in eWAT explants | FFA concentration, supraphysiological administration [1]: increased FFA concentration | plasma FFAs, physiological doses ([1]; humans): did not find elevation in plasma FFAs in humans | lipolysis ex vivo in WAT explants ([1]; wild-type or adipocyte-specific GCGR-deficient mice, 1 h): lack of effect of glucagon in lipolysis ex vivo in WAT explants

HGEGTFTSDVSSYLEGQAAKEFIAWLVKGG-linker-Fc [Fc-GLP1, reference compound]
peptide plasma level [2]: 105.1 ± 18.33 nM | loss of body weight (body weight, HFD-fed; Fc-GLP1 50 nmol/kg): 11.0 ± 0.46% | plasma insulin peak (plasma insulin): a lower insulin peak | plasma FFAs (plasma FFAs; DIO mice, Fc-GLP1, 6 h): elevation of FFAs was not observed | ketogenesis (blood ketone bodies): ketogenesis was not elevated | BAT temperature (BAT skin temperature): neither UCP1 nor BAT temperature were increased | UCP1 in BAT (BAT, eWAT, iWAT): neither UCP1 nor BAT temperature were increased | cFos positive POMC neurons [3]: an increase in cFos positive POMC neurons

cotadutide
postprandial glucose, body weight, hepatic fat ([4]; obese/overweight individuals, type 2 diabetes): improved postprandial glucose excursions and reduced body weight and hepatic fat | glycemia, body weight, MASLD ([4]; phase 2b trial): reduced glycemia and body weight and improved metabolic-dysfunction associated steatotic liver disease (MASLD) | liver metabolism, MASH and fibrosis ([5]; C57BL/6J or ob/ob mice): more effective than obeticholic acid in improving liver metabolism and ameliorating MASH and fibrosis | liver inflammation and adipocyte apoptosis [5]: decreased liver inflammation and apoptosis in adipocytes

des-His1-[Glu9]-Glucagon (1-29) amide [GCGRant, reference compound]
body weight loss (body weight, HFD-fed; GCGRant alone (1 mg/kg i.p. daily)): 6.8 ± 0.46% | block of glucagon effect on glucose (GCGR): able to block the effect of glucagon in elevating glucose levels in lean mice

OXM: native peptide oxyntomodulin, activates both GLP-1R and GCGR
half-life in circulation [5]: short half-life in circulation | affinity to GLP-1R and GCGR (GCGR and GLP-1R): reduced affinity compared with their cognate ligands
